Key:
3T3-L1 cells [1] = experiment: Cell cytotoxicity; type: cell-based; conditions: MTT, 24 h
Method in brief: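 3T3-L1 cells were differentiated under hypoxia (100 μM CoCl2 in differentiation medium, refreshed every 2 days) and treated for 24 h at 37 °C with the test compound, at 1.5 μg/μl ASO equivalent. MTT (5 mg/ml in complete DMEM) was then added for 5 h. Formazan was dissolved in DMSO and absorbance read. Viability (%) = OD(sample)/OD(control) × 100.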

3T3-L1 cells [2] = experiment: Cellular uptake and intracellular localization by confocal microscopy; type: cell-based; conditions: 6-FAM-tagged ASO, 24 h; for cellular uptake, control group: non-differentiated control (Con) cells
Method in brief: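 Control or normoxic-differentiated 3T3-L1 cells were detached at day 4 after induction and re-seeded on chambered coverglass at 70% confluency. After about 20 h, cells were given 6-FAM (3′)-labelled ASO conjugate, or equivalent ASO or ionic complex, for 24 h without serum deprivation. After a PBS wash, live cells were imaged by laser-scanning confocal microscopy (water immersion ×60, 37 °C, 5% CO2).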

| Substance | cell viability under hypoxia compared to that of control (3T3-L1 cells [1]; differentiation under hypoxia, 1.5 μg/μl ASO) | concentration showing significant cell toxicity (3T3-L1 cells [1]; non-differentiated control 3T3-L1 cells, AS-L containing 0-10 μg/μl of ASO) | cellular uptake, differentiation group under normoxia (3T3-L1 cells [2]; differentiation under normoxia (D)) | cellular uptake, control group (3T3-L1 cells [2]) |
| --- | --- | --- | --- | --- |
| ASO: PS modified antisense-HIF1α-oligonucleotide, 5’-ACAACGCGGGCACCGATTCGCCATG-3’ (antisense ACAACGCGGGCACCGATTCGCCATG; all phosphorothioate, sugars by position and methylation of C not given here) | statistically indistinguishable | ≥ 2 µg/µL | unable to internalize into cells | unable to internalize into cells |
| MMO: PS modified mismatch-HIF1α-oligonucleotide, 5’-GTGATCCCCTGCTCTTGCCGT-3’ (GTGATCCCCTGCTCTTGCCGT; all phosphorothioate, sugars by position and methylation of C not given here) [reference compound] | – | – | – | unable to internalize into cells |

Source: paper PMC2862791 (Journal of controlled release : official journal of the …, 2010)
